Shown are actives, neighbours in structure and some others; about 1.4% of the full set was active somewhere.
EBNA-1 inhibitor: blocks EBNA-1 binding to DNA; inhibition, % at 14.8 µM; AID 1950; EBNA-1 DNA binding, fluorescence polarization; 0.34% of 300,000 active; in the data active = inhibition above about 28%
HCV core dimer: blocks dimerization of HCV core protein; TR-FRET GST/Flag-core106 dimerization, 1536-well; inhibition, % at 5 µM; 0.33% of 300,000 active; AID 1899;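 active = inhibition above the mean of all tested compounds plus 3 SD, set per screening campaign, cut at about 45% in these data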
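assay system = GST-tagged and Flag-tagged HCV core protein residues 1-106 | controls = unlabelled core106 and no-GST-core106 wells | incubation = compound-protein-antibody incubation 4 h at 22.5 °C | probe or stimulus = Eu donor and XL665 acceptor anti-tag antibodies | read-out = % inhibition based on acceptor/donor emission ratio | signal = TR-FRET 671 and 617 nm emission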
HCV NS3 hel inh: HCV NS3 helicase inhibition. 0.56% of 290,000 active. NS3 helicase DNA unwinding, Cy5 molecular beacon fluorescence. AID 1800. inhibition, % at 10.9 µM;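 active = inhibition above the mean of all tested compounds plus 3 SD, set per campaign, cut at about 35% in these data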;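 note: 0% = DMSO wells and 100% = thioflavine S control wells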
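System: Hepatitis C virus NS3 helicase domain fragment enzyme | Reagent: Annealed dual-labelled DNA beacon duplex, ATP-started | Compound dosing: 10.9 µM single point, 0.8% DMSO | Incubation: 1 h reaction at 25 °C, ATP-initiated | Technique: Cy5 fluorescence | Evaluation: Percent inhibition from t60/t0 fluorescence ratio | Benchmarks: Low DMSO, high thioflavine S at 110 µM | Replication: Singlicate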
ZTA counter: blocks Epstein-Barr virus ZTA, an EBNA-1 counter-screen | ZTA-DNA binding, fluorescence polarization | inhibition, % at 11 µM | 0.15% of 320,000 active | AID 2234; in the data active = inhibition above about 33%
Target sequence (P03206 whole entry, looked up): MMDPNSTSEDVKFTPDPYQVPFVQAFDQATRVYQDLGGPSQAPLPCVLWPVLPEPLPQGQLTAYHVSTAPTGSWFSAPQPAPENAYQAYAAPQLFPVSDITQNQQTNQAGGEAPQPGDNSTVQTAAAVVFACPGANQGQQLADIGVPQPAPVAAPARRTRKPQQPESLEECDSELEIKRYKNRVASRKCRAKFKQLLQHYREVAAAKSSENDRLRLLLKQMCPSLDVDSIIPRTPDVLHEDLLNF
UBC9 SUMO inh: blocks human SUMOylation mediated by UBC9 | AID 2006 | 0.36% of 290,000 active | HTRF SUMOylation assay, SAE1/SAE2 + UBC9, in vitro | inhibition, % at 35 µM | P63279; in the data active = inhibition above about 50%, passing the limit was not always enough
Target sequence (P63279 whole entry, looked up): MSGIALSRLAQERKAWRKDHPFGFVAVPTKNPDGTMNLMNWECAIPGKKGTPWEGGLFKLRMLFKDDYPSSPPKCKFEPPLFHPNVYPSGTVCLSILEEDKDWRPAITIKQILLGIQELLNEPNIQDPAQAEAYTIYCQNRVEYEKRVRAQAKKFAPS
Zta DNA confirm: confirmation of Epstein-Barr virus ZTA DNA binding inhibitors; shares compounds with ZTA counter; Zta-ZRE DNA binding, fluorescence polarization; inhibition, % at 11.1 µM; 30% of 320 active; AID 2361;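 active = mean inhibition across triplicate runs above the hit threshold derived for the original primary screen, cut at about 33% in these data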;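 note: 0% = Zta with DMSO and 100% = wells lacking Zta protein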
EBNA-1 counter: EBNA-1 DNA binding inhibition, counter-screen for ZTA; shares compounds with ZTA counter; fluorescence polarization; 320 tested, under 10 active; inhibition, % at 14.8 µM; call rule not given here
Numbers without * were called inactive; x = no result given; + = active, no number.

SMILES	EBNA-1 inhibitor	HCV core dimer	HCV NS3 hel inh	ZTA counter	UBC9 SUMO inh	Zta DNA confirm	EBNA-1 counter
NC1=NC(=O)/C(=C/c2ccc(-c3ccc(S(N)(=O)=O)cc3)o2)S1	10.5	-15.2	9.8	37.3*	-3.1	17.6	11.0
O=C1CC(NS(=O)(=O)c2ccc3ccccc3c2)CN1c1ccccc1 (stereo not drawn)	4.8	3.1	x	2.7	x	x	x
C#CCOCCOCCOCCNc1nc(N2CCN(C(=O)CCCCCCCCCCNC(=O)[C@H](CO)n3cc(CCCSC)nn3)CC2)nc(N2CCN(C(=O)CCCCCCCCCCNC(=O)[C@H](CCCN=C(N)N)n3cc(C[C@@H](C)CC)nn3)CC2)n1	2.6	11.6	x	95.9*	x	68.8*	-6.1
CCN(CC)CCNC(=O)c1cc(-c2ccco2)nc2ccccc12	11.1	-0.6	-11.8	22.9	41.2	x	x
COc1cccc(CN2CC(C(=O)NCc3cnn(C)c3)CCC2=O)c1 (stereo not drawn)	4.4	-3.4	4.6	4.0	-8.4	x	x
CCCCc1ccc(NC(=O)OC)cc1	1.6	-0.8	-10.7	166.2*	-18.0	0.1	2.9
O=C1CC(=O)N(Cc2ccco2)C(=S)N1	6.2	1.8	22.5	54.8*	83.2*	-3.2	-5.7
COC(=O)c1ccc(CNC(=O)CNC(=O)c2sc3ccccc3c2Cl)cc1	6.4	9.4	x	83.0*	x	69.5*	15.6
O=C(Nc1ccccc1Cl)c1ccc2nccnc2c1	7.8	3.9	13.2	-9.3	12.0	x	x
O=C(Nc1cccc(-c2nnc(-c3ccco3)o2)c1)c1ccccc1	2.9	8.8	-12.9	24.5	3.7	x	x
NC(N)=NC(N)=Nc1cccc2ccccc12	-12.0	-5.1	0.2	-14.7	24.7	x	x
Cc1ccc(S(=O)(=O)/N=C2/C=C(Sc3ncn[nH]3)C(=O)c3ccccc32)cc1	0.4	-10.8	2.3	41.0*	95.1*	74.9*	-9.6
O=C(Nc1cccc(-c2cn3ccccc3n2)c1)c1cc2ccccc2oc1=O	6.2	13.8	8.9	36.4*	5.8	34.8*	-1.1
COC(=O)c1ccc(N2NC(=O)/C(=C/c3cc(OC)c(OC)c(OC)c3)C2=O)cc1	9.2	8.8	-8.9	19.3	-7.4	x	x
COc1cc(NC(=O)C2=C(N3CCOCC3)/C(=C\c3ccc(N(C)C)cc3)CCC2)cc(OC)c1OC	4.9	7.2	4.3	100.5*	-6.8	-5.3	-3.2
Oc1c(Br)cc(Br)cc1/C=N/n1c(-c2ccccc2)n[nH]c1=S	2.1	-10.6	28.0	1.2	3.0	x	x
N#Cc1c(-c2ccc(Cl)cc2)cc(-c2cccs2)nc1SCC(=O)O	7.2	-20.4	5.4	13.1	x	x	x
Cc1cc(=O)oc(C)c1C(=O)OCC(=O)c1ccc(Cl)cc1	-0.9	0.1	8.1	35.9*	10.6	-6.2	-9.8
CCc1cccc2c1NC1(CCCC1)CC2C (stereo not drawn)	-1.6	-4.5	5.5	4.0	26.0	x	x
CC(=O)c1cccc(NC(=O)NNC(=O)c2ccc3ccccc3c2)c1	9.6	6.2	-1.0	76.4*	0.4	-10.3	-4.8
O=C(COc1ccc(-c2ccccc2)cc1)N/N=C/c1ccccc1Br	7.8	26.6	12.1	-4.3	-18.9	x	x
COc1cc2nc(N(CCCN(C)C)C(=O)c3ccc(S(=O)(=O)N4CCc5ccccc54)cc3)sc2cc1OC	2.4	3.6	x	49.6*	x	55.7*	7.7
OCCN1CCN(c2nc(-c3ccccc3)c3cc(Br)ccc3n2)CC1	8.2	-6.8	-66.4	22.1	-6.5	x	x
Cc1cc(NC(=O)CSc2nccn2-c2cccc(Cl)c2)no1	-2.5	2.4	3.4	-20.9	-1.7	x	x
Cn1c(=O)c2cc(NCc3ccccc3)nnc2n(C)c1=O	25.6	-0.5	-2.2	51.5*	88.1	-11.7	-7.5
SMILES	EBNA-1 inhibitor	HCV core dimer	HCV NS3 hel inh	ZTA counter	UBC9 SUMO inh	Zta DNA confirm	EBNA-1 counter
Cc1ccc(Sc2ncccc2C(=O)N(C)Cc2cccs2)c(C)c1	6.1	6.7	-4.3	-4.7	-0.8	x	x
O=C(O)CCn1cc(/C=C/C(=O)c2ccc(Cl)cc2)c(-c2ccc(Br)cc2)n1	11.4	10.2	-44.7	45.2*	9.7	30.5	-4.1
CN(C(=O)CN1CCN(c2ccccc2F)CC1)C1CCCc2ccccc21 (stereo not drawn)	5.6	-3.5	-9.2	1.7	2.6	x	x
CCN(CC(=O)Nc1ccc(NC(C)=O)cc1)C(=O)c1cccnc1Sc1ccc(C)c(C)c1	-1.3	1.7	x	2.7	x	x	x
C#CCOCCOCCOCCNc1nc(N2CCN(C(=O)CCCCCCCCCCNC(=O)Cn3cc(C[C@@H](C)O)nn3)CC2)nc(N2CCN(C(=O)CCCCCCCCCCNC(=O)[C@H](CCCN=C(N)N)n3cc(C[C@@H](C)CC)nn3)CC2)n1	13.9	9.8	x	55.7*	x	17.8	-5.9
O=C(Nc1ccc2c(c1)CCCN2C(=O)c1cccs1)c1c(F)cccc1Cl	-10.8	-4.5	2.0	42.3*	-4.3	2.8	-2.9
COc1ccc(NS(=O)(=O)c2ccc3c(c2)[C@H]2C=CC[C@H]2[C@@H](c2ccc(C(=O)O)cc2)N3)cc1	9.5	23.4	-4.0	35.2*	54.2*	48.4*	6.8
Cc1cc(=O)n2c(C(=O)Nc3ccc(C)c(C)c3)c(C(=O)Nc3ccccc3)sc2n1	10.5	3.4	-4.6	53.2*	11.9	12.6	78.2*
NC(=O)CSc1nc2sc3c(c2c2ncnn12)CCCC3	-3.5	-21.8	-1.6	37.6*	3.6	6.4	3.1
O=C(CSc1nnc(-c2ccncc2)o1)Nc1ccc(F)c(F)c1	x	x	x	-0.9	x	x	x
Cc1ccc(NC(=O)Nn2cnnc2)cc1Cl	5.8	5.5	-0.2	8.0	43.8	x	x
COc1ccc(CC(=O)Nc2sc3c(c2C(N)=O)CCCC3)cc1	-12.3	8.0	-13.7	-4.3	-4.8	x	x
N#C/C(=C/c1ccc(F)cc1)S(=O)(=O)c1ccccc1	-4.4	-7.4	18.2	-0.9	7.9	x	x
CS(=O)(=O)c1ccc2nc(NC(=O)c3ccc(NS(=O)(=O)c4ccc(F)c(F)c4)cc3)sc2c1	19.2	15.5	-24.4	87.1*	10.5	39.3*	17.1
COc1ccc(Cn2c(SCc3ccc(C)cc3)nc3cc(OC)c(OC)cc3c2=N)cc1Cl	8.9	-0.9	-93.9	35.4*	-26.8	11.7	23.5
CC(C(=O)Nc1nccs1)N1C(=O)c2ccccc2S1(=O)=O (stereo not drawn)	6.2	-2.0	x	7.4	x	x	x
O=c1c(Cl)c(Cl)cnn1Cc1ccccc1Cl	3.5	27.3	7.6	34.2*	3.9	4.4	-0.7
Cc1ccc(/C=N/NC(=O)c2cccc(NC(=O)c3ccccc3C)c2)o1	1.6	8.8	2.3	0.7	-6.1	x	x
O=C1Nc2ccc(Br)cc2/C1=C/c1ccc(C(=O)O)cc1	1.6	18.2	35.3	34.3*	25.4	46.3*	3.9

Compound activity (PubChem BioAssay)
